Legend:
[1] = biological target: Vascular endothelial growth factor receptor 1 (Homo sapiens) (UniProt P17948); test: Competitive binding affinity to FLT1 (unknown origin) at 10 uM in presence of ATP relative to control
[2] = system: T1, Receptor-type tyrosine-protein kinase FLT3 (Homo sapiens), P36888 [N841I]; test: Competitive binding affinity to FLT3 N841I mutant (unknown origin) at 10 uM in presence of ATP relative to control
T1 sequence (whole entry): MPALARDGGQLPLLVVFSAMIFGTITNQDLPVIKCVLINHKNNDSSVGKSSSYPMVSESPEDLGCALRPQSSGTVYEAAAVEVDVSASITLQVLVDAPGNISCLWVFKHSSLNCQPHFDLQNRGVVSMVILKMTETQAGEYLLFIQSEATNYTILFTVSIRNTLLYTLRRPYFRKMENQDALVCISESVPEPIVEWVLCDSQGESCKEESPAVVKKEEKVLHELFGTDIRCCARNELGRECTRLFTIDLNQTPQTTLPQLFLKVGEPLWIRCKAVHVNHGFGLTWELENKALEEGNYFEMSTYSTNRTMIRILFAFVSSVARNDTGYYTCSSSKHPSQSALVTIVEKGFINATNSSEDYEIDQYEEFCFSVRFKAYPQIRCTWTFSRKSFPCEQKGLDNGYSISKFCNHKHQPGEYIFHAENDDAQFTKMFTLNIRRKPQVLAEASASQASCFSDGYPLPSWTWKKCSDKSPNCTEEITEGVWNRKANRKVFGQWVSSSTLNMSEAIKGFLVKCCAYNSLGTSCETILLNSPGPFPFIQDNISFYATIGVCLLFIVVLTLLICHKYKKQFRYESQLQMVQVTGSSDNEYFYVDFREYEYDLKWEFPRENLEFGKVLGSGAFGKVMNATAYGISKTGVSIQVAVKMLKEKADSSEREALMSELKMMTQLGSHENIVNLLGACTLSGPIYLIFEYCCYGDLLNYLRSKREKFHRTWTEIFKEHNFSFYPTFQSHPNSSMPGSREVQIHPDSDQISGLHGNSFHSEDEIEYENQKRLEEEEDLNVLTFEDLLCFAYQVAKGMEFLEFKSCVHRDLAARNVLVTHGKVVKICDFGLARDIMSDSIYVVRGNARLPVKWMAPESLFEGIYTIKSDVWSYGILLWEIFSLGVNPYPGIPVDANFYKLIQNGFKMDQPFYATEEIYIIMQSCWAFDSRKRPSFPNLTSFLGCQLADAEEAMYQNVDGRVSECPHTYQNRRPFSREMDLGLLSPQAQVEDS

[3] = biological target: T2, Ephrin type-B receptor 3 (Homo sapiens) (UniProt P54753); test: Competitive binding affinity to EPHB3 (unknown origin) at 10 uM in presence of ATP relative to control
T2 sequence (whole entry): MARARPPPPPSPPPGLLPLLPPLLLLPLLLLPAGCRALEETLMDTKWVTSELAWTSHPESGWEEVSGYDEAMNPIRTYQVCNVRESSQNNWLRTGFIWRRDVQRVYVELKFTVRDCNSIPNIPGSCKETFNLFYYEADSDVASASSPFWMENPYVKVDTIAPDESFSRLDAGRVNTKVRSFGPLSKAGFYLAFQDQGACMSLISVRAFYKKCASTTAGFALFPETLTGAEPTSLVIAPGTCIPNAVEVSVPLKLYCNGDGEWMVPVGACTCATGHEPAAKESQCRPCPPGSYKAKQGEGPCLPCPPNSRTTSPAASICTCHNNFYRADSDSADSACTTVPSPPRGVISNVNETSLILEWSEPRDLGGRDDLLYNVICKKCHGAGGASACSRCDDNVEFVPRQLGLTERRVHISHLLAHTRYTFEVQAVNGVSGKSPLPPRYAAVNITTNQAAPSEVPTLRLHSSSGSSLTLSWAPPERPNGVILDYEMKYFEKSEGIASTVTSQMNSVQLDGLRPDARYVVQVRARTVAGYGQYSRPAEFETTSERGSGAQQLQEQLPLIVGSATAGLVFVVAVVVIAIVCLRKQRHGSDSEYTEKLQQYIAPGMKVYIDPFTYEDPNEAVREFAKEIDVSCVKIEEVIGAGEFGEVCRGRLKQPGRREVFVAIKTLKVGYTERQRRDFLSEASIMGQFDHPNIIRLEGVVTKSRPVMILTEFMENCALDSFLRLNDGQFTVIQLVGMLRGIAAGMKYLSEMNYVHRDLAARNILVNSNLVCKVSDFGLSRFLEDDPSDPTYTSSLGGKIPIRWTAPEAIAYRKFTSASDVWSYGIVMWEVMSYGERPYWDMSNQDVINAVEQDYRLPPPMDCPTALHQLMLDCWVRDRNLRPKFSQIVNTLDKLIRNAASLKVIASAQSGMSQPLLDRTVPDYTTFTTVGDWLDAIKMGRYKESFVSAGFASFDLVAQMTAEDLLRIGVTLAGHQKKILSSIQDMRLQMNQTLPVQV
Summary of the method: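 In vitro ATP-site competition binding assay, part of profiling against a diverse panel of 128 kinases. Each compound was tested at a single concentration of 10 µM. Kinome selectivity was summarized as S15 selectivity scores.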

[4] = biological target: Ribosomal protein S6 kinase alpha-4 (Homo sapiens) (UniProt O75676); test: Competitive binding affinity to RPS6KA4 kinase domain 1 (unknown origin) at 10 uM in presence of ATP relative to control
Homo sapiens = species: Homo sapiens; test: Selectivity ratio of IC50 for human JNK2 to IC50 for human JNK1
Summary of the method: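 JNK1 and JNK2 activities were each measured as phosphorylation of GST-ATF2 (19–96) with [γ-33P]ATP, and IC50s were determined for each enzyme. The ratio is JNK2 IC50 over JNK1 IC50. IC50s are the mean of at least three experiments.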

[5] = biological target: Dual specificity mitogen-activated protein kinase kinase 2 (Homo sapiens) (UniProt P36507); test: Competitive binding affinity to MEK2 (unknown origin) at 10 uM in presence of ATP relative to control
[6] = biological target: T3, Phosphatidylinositol 5-phosphate 4-kinase type-2 beta (Homo sapiens) (UniProt P78356); test: Competitive binding affinity to PIP5K2B (unknown origin) at 10 uM in presence of ATP relative to control
T3 sequence (whole entry): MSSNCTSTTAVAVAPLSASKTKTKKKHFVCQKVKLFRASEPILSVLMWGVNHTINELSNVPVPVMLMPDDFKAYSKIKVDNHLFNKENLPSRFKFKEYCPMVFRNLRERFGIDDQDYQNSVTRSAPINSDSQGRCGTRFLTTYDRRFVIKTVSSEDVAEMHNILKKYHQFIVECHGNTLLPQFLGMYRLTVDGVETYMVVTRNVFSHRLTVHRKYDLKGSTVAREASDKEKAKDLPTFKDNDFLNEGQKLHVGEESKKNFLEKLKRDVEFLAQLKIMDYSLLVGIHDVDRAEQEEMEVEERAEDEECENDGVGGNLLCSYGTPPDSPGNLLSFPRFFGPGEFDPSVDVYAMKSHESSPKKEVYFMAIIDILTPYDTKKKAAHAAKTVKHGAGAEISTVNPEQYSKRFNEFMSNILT

Dual specificity mitogen-activated protein kinase kinase 2 (Homo sapiens), sequence (P36507 whole entry): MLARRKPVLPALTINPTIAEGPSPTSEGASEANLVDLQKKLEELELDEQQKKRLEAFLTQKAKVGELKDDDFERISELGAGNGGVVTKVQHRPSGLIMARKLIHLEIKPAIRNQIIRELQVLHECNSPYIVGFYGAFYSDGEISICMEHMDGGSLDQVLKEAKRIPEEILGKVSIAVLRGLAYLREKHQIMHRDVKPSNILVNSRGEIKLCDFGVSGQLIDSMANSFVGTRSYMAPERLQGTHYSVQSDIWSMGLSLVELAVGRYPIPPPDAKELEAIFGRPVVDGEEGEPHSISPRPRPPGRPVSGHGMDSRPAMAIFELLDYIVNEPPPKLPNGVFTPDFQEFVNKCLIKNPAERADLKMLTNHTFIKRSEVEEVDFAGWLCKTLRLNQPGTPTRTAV
Vascular endothelial growth factor receptor 1 (Homo sapiens), sequence (P17948 whole entry): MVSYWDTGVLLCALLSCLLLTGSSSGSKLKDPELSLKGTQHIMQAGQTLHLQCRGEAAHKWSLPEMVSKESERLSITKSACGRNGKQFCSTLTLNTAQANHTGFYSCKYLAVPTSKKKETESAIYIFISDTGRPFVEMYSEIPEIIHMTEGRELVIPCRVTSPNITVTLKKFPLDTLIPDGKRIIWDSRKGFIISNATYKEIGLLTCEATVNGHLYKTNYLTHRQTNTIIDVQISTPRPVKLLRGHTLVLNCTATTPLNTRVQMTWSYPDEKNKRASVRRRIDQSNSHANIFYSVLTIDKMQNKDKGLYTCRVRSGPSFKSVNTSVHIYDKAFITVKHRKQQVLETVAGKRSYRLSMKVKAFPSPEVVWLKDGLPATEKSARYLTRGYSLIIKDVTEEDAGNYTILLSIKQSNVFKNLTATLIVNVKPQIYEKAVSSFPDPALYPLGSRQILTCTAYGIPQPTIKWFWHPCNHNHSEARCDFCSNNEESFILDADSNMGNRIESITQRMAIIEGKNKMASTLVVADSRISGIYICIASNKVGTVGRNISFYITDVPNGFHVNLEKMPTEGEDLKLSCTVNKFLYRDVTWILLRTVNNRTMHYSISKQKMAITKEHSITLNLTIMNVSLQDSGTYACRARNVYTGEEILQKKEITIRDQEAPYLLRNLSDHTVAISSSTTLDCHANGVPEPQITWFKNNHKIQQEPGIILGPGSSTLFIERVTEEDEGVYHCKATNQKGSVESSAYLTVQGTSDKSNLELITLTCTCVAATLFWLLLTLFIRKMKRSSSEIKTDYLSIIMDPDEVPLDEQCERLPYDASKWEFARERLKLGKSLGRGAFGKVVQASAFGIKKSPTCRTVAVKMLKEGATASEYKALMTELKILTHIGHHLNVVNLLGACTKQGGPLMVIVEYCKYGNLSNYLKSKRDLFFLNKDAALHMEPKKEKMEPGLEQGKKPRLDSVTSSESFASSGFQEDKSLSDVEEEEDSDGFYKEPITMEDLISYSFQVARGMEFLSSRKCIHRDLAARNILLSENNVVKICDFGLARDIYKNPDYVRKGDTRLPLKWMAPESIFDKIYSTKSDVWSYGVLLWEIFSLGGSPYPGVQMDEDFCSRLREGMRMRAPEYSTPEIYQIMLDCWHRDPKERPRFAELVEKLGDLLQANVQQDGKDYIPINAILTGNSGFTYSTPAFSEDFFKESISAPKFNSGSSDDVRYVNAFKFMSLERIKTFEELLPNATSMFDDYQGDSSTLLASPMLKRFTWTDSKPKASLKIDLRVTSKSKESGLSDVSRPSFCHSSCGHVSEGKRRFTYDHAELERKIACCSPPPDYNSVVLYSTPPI
Ribosomal protein S6 kinase alpha-4 (Homo sapiens), sequence (O75676 whole entry, looked up, the tested form may be a part): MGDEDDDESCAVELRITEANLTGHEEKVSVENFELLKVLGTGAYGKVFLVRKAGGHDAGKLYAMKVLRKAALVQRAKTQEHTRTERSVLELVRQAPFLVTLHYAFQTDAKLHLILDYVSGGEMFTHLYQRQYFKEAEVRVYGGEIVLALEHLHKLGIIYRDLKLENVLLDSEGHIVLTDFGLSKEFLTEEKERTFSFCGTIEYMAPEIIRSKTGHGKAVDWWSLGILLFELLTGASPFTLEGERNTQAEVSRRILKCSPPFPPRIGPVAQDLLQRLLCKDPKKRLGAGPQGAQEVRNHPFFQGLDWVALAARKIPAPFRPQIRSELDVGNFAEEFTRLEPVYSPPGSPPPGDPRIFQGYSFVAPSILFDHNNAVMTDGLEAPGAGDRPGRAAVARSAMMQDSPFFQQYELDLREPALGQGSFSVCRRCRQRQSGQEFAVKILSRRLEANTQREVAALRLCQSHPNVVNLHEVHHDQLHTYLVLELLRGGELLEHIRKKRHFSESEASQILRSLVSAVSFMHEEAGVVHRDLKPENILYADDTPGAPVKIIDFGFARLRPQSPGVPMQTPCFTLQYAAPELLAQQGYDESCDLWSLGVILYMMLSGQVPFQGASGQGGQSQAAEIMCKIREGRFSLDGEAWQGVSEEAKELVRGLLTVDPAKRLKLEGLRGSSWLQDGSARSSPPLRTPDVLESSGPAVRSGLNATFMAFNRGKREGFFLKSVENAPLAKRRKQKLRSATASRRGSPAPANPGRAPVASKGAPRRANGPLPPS

Row | Structure (SMILES) | inhibition [1] [%] | inhibition [2] [%] | inhibition [3] [%] | inhibition [4] [%] | Ratio IC50 (Homo sapiens) | inhibition [5] [%] | inhibition [6] [%]
1 | O[C@H]1CC[C@H](Nc2nccc(-c3n[nH]c4ccccc34)n2)CC1 | 95 | 100 | < 50 | 99 |  |  | 
2 | O[C@H]1CC[C@H](Nc2nccc(-n3ccc4ccccc43)n2)CC1 | < 50 | < 50 | < 50 | < 50 |  | < 50 | < 50
3 | O=C([C@H]1CC[C@H](Nc2nccc(-n3nnc4ccccc43)n2)CC1)N1CCOCC1 |  |  |  |  | 4 |  | 

Results, then the compound that gave them:

Row | inhibition [1] [%] | inhibition [2] [%] | inhibition [3] [%] | inhibition [4] [%] | Ratio IC50 (Homo sapiens) | inhibition [5] [%] | inhibition [6] [%] | Structure (SMILES)
4 |  |  |  |  | 4 |  |  | N[C@H]1CC[C@H](Nc2nccc(-n3nnc4ccccc43)n2)CC1
5 | 82 | 98 | < 50 | < 50 | 4 | < 50 | 74 | O[C@H]1CC[C@H](Nc2nccc(-n3nnc4ccccc43)n2)CC1
6 | 71 | 97 | < 50 | < 50 |  | < 50 | 92 | O[C@H]1CC[C@H](Nc2nccc(-n3ncc4ccccc43)n2)CC1
